Measurements of several laboratories.
Each line is one published result; the experiments were not run side by side.
Technique: competition with immobilised ligand
RPS6KA1 N-terminal kinase domain: Ribosomal protein S6 kinase alpha-1, N-terminal kinase domain (RPS6KA1, Homo sapiens, UniProt Q15418)
RPS6KA1 C-terminal kinase domain: Ribosomal protein S6 kinase alpha-1, C-terminal kinase domain (RPS6KA1, Homo sapiens, UniProt Q15418)

| SMILES | target | observed | concentration | remaining binding [%] |
| --- | --- | --- | --- | --- |
| C[C@@H](c1ccc(-n2cnc3c(N)ncnc32)cc1)N1CCc2nn(C)c(Cc3ccccc3)c2C1=O | RPS6KA1 N-terminal kinase domain | binding | 0.1 µM | 96 |
| CC(=O)c1c(NS(C)(=O)=O)c2cc(-c3ccc(Cl)cc3)c(-c3ccc(Cl)cc3Cl)nc2n(C)c1=O | RPS6KA1 C-terminal kinase domain | cell-free assay | 1 µM | 88 |
| O=C(c1ccc(Nc2ncc(Cl)c(-c3cc4ccccc4s3)n2)cc1)N1CCC(N2CCCC2)CC1 | RPS6KA1 C-terminal kinase domain | binding | 1 µM | 82 |
| COc1ncc2cc3ccccc3nc2c1C#N | RPS6KA1 C-terminal kinase domain | cell-free assay | 5 µM | 49 |
| CCS(=O)(=O)c1cc2cc(C[C@@](O)(CC(C)(C)c3ccc(F)cc3C(N)=O)C(F)(F)F)[nH]c2cn1 | RPS6KA1 N-terminal kinase domain | cell-free assay | 1 µM | 100 |
| N[C@@H]1CCN(c2nccc(-c3cnn4ncccc34)n2)C1 | RPS6KA1 N-terminal kinase domain | binding | 1 µM | 100 |
| C=CC(=O)N1CCC(C(=O)NCC(=O)N2CCN(c3nc(-c4cnc(N)nc4C(F)F)nc(N4CCOCC4)n3)CC2)CC1 | RPS6KA1 C-terminal kinase domain | binding | 1 µM | 100 |
| COc1cc(-c2cn(C3CCc4c(F)cccc4N(CC(F)(F)F)C3=O)nn2)ccc1-n1cnc(C)c1 (stereo not shown) | RPS6KA1 C-terminal kinase domain | cell-free assay | 1 µM | 100 |
| CCN1CCN(Cc2ccc(C(=O)Nc3ccc(C)c(Oc4ccc5c(c4)CC(=O)N5)c3)cc2C(F)(F)F)CC1 | RPS6KA1 C-terminal kinase domain | binding | 1 µM | 95 |
| O=C(NCCCC1CCCCC1)c1ccc(CNC(=O)c2cnn(-c3ccccc3)c2C(F)(F)F)cc1 | RPS6KA1 N-terminal kinase domain | cell-free assay | 0.1 µM | 100 |
| O=C(NCC1CCOCC1)c1n[nH]cc1NC(=O)c1c(F)cccc1F | RPS6KA1 N-terminal kinase domain | binding | 1 µM | 93 |
| CN(c1nccc(-c2cnn3ncccc23)n1)C1CC1 | RPS6KA1 C-terminal kinase domain | binding | 1 µM | 100 |
| c1cncc(-c2cccc(Nc3nccc(NC4CCCCC4)n3)c2)c1 | RPS6KA1 N-terminal kinase domain | binding | 10 µM | 9.9 |
| C[C@H]1CCN(c2nccc(-c3cnn4ncccc34)n2)C1 | RPS6KA1 N-terminal kinase domain | binding | 1 µM | 94 |
| CC(C)CC(=O)N1CCc2nc(-c3ccc(Br)cc3)nc(N(C)Cc3ccccc3)c2C1 | RPS6KA1 N-terminal kinase domain | cell-free assay | 0.1 µM | 93 |
| O=C(c1ccc(Nc2nccc(-c3cc4ccccc4s3)n2)cc1)N1CCC(N2CCCC2)CC1 | RPS6KA1 C-terminal kinase domain | binding | 1 µM | 60 |

| SMILES | target | observed | concentration | remaining binding [%] |
| --- | --- | --- | --- | --- |
| FC(F)(F)Oc1cccc(-c2cnc3ccc(-c4ccncc4)nn23)c1 | RPS6KA1 C-terminal kinase domain | binding | 5 µM | 41 |
| O=C(Nc1cccnn1)N1CC(C/C=C/c2cncc(Oc3ccc(C(F)(F)F)cn3)n2)C1 | RPS6KA1 C-terminal kinase domain | cell-free assay | 1 µM | 92 |
| COc1cnc(Nc2cccc(S(N)(=O)=O)c2)nc1N1CCN(c2ccccc2)C(=O)C1 | RPS6KA1 N-terminal kinase domain | binding | 1 µM | 100 |
| O=C(c1ccc(Nc2ncc(Cl)c(-c3ccc(Cl)s3)n2)cc1)N1CCC(N2CCCC2)CC1 | RPS6KA1 N-terminal kinase domain | binding | 1 µM | 53 |
| CNC(=O)[C@@H]1CC[C@@H](n2c(-c3ccc4cnccc4c3)nc3ccc(C(=O)NCc4cccc(C(N)=O)c4)cc32)C1 | RPS6KA1 N-terminal kinase domain | binding | 1 µM | 100 |
| O=C(NCCCN1CCOCC1)c1ccc(Nc2nccc(-c3cc4ccccc4s3)n2)cc1 | RPS6KA1 C-terminal kinase domain | binding | 1 µM | 54 |
| O=C(NCc1ncc(C(F)(F)F)cc1Cl)c1ccc2c(c1)C1(CCS(=O)(=O)CC1)[C@H](C1CC1)N2S(=O)(=O)c1ccc(F)cc1 | RPS6KA1 C-terminal kinase domain | cell-free assay | 1 µM | 99 |
| CN(CCCC(F)(F)F)c1nccc(-c2cnn3ncccc23)n1 | RPS6KA1 N-terminal kinase domain | binding | 1 µM | 100 |
| CO[C@@H](C)c1c(Nc2ccc([C@H](N(C)C(=O)C3CCS(=O)(=O)CC3)C(F)(F)F)cc2)cnc2cc(Cl)nn12 | RPS6KA1 C-terminal kinase domain | cell-free assay | 1 µM | 91 |
| CN(C)c1ncc(F)c(-c2cnn3ncccc23)n1 | RPS6KA1 N-terminal kinase domain | binding | 1 µM | 100 |
| O=C(Nc1c[nH]nc1C(=O)NC1CCNCC1)c1cc(F)cc(F)c1 | RPS6KA1 N-terminal kinase domain | binding | 1 µM | 100 |
| COc1cnc(Nc2cccc(S(N)(=O)=O)c2)nc1N1CCN(c2ccccc2)CC1 | RPS6KA1 C-terminal kinase domain | binding | 1 µM | 83 |
| CC1CCCN1c1nccc(-c2cnn3ncccc23)n1 (stereo not shown) | RPS6KA1 N-terminal kinase domain | binding | 1 µM | 100 |
| O=C(NCCCN1CCOCC1)c1ccc(Nc2ncc(Cl)c(-c3ccc(Cl)s3)n2)cc1 | RPS6KA1 N-terminal kinase domain | binding | 1 µM | 55 |
| Nc1ncc2c(n1)-c1c([nH]c3ccc(C#CC4CC4)cc13)CCCC2 | RPS6KA1 C-terminal kinase domain | binding | 1 µM | 86 |
